Tests used:
Type in all cases: functional, cell-based
MDA-MB-231 = test: Antitumor activity against human MDA-MB-231 cells by methylene blue staining method
Procedure, shortened: (§1)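 Cells grown in RPMI1640 with 10% fetal bovine serum, seeded in 96-well plates and cultured overnight at 37 °C, 5% CO2 before serially diluted samples were added. After 3 days of culture, stained 30 min with 0.05% methylene blue in 10 mM Tris pH 8.5, washed with water, dye extracted with 3% HCl, OD660 read. Independent triplicates; IC50 from means. Cisplatin control included in each assay.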

NCI-H460 = test: Antitumor activity against human NCI-H460 cells by methylene blue staining method; procedure, shortened: as §1
A498 = test: Antitumor activity against human A498 cells by methylene blue staining method; procedure, shortened: as §1
PC-3 = test: Antitumor activity against human PC3 cells by methylene blue staining method; procedure, shortened: as §1
T47D = test: Antitumor activity against human T47D cells by methylene blue staining method; procedure, shortened: as §1
DLD-1 = test: Antitumor activity against human DLD1 cells by methylene blue staining method; procedure, shortened: as §1
UO-31 = test: Antitumor activity against human UO31 cells by methylene blue staining method; procedure, shortened: as §1
HCT-116 = test: Antitumor activity against human HCT116 cells by methylene blue staining method; procedure, shortened: as §1

SMILES	IC50 (MDA-MB-231)	IC50 (NCI-H460)	IC50 (A498)	IC50 (PC-3)	IC50 (T47D)	IC50 (DLD-1)	IC50 (UO-31)	IC50 (HCT-116)
CC(=O)O[C@@H]1[C@@H](O[C@H]2C[C@H]3[C@@H]4CCc5cc(O)ccc5[C@H]4CC[C@]3(C)[C@@]2(O)[C@H](C)C(=O)CCC(C)C)OC[C@@H](O)[C@H]1O[C@@H]1OC[C@@H](O)[C@H](O)[C@H]1O	6940 nM	9980 nM	–	–	–	–	–	–
COc1ccc(C(=O)O[C@H]2[C@H](O[C@H]3[C@H](OC(C)=O)[C@@H](O[C@H]4C[C@H]5[C@@H]6CCc7cc(O)ccc7[C@H]6CC[C@]5(C)[C@@]4(O)[C@H](C)C(=O)CCC(C)C)OC[C@H]3O)OC[C@@H](O)[C@@H]2O)cc1	680 nM	260 nM	430 nM	1400 nM	710 nM	1180 nM	–	–
COc1ccc(C(=O)O[C@H]2[C@H](O[C@H]3[C@H](OC(C)=O)[C@@H](O[C@H]4C[C@H]5[C@@H]6CCc7cc(O)ccc7[C@H]6CC[C@]5(C)[C@@]4(O)[C@H](C)C(=O)CCC(C)C)OC[C@H]3F)OC[C@@H](O)[C@@H]2O)cc1	850 nM	2590 nM	300 nM	680 nM	2810 nM	1720 nM	56 nM	2900 nM
COc1ccc(C(=O)O[C@@H]2CCO[C@H]2O[C@H]2[C@H](OC(C)=O)[C@@H](O[C@H]3C[C@H]4[C@@H]5CCc6cc(O)ccc6[C@H]5CC[C@]4(C)[C@@]3(O)[C@H](C)C(=O)CCC(C)C)OC[C@H]2O)cc1	18200 nM	5750 nM	–	–	–	–	–	–
COc1ccc(C(=O)O[C@H]2[C@H](O[C@@H]3CCO[C@H](O[C@H]4C[C@H]5[C@@H]6CCc7cc(O)ccc7[C@H]6CC[C@]5(C)[C@@]4(O)[C@H](C)C(=O)CCC(C)C)[C@H]3OC(C)=O)OC[C@@H](O)[C@@H]2O)cc1	10900 nM	13700 nM	–	–	–	–	–	–
COc1cccc2c1C(=O)c1c(O)c3c(c(O)c1C2=O)C[C@@](O)(C(=O)CO)C[C@@H]3O[C@H]1C[C@H](N)[C@H](O)[C@H](C)O1 [DOXORUBICIN]	100 nM	3.7 nM	35 nM	200 nM	27 nM	100 nM	100 nM	37 nM

— ChEMBL document CHEMBL1149681, “OSW-1 analogues: modification of the carbohydrate moiety” (Bioorg Med Chem Lett, 2007)
